Yeast life ext – compounds extending yeast replicative lifespan, primary screen, S. cerevisiae, OD615; S. cerevisiae growth with nicotinamide; deaD strain in restrictive glucose medium; inhibition of the nicotinamide effect, % at 10 µM; 130,000 tested, 0.68% active; AID 775, 2007;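 active = inhibition above a set limit, placed 3 SD over the median of all compounds, cut at about 26% in these data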;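 note: 0% = nicotinamide-treated wells and 100% = cells grown without nicotinamide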
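System: Modified budding yeast, DeaD strain | Buffer or medium: Restrictive glucose medium | Also added: 1.5 mM nicotinamide | Doses: 10 µM single point, 0.25% DMSO | Schedule: 48 h compound exposure at 30 °C, humidified | Detection: Absorbance at 615 nm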
RAM network inh – inhibitors of the yeast RAM network, primary screen, dse1pr::URA3 reporter, 5-FOA selection. S. cerevisiae dse1pr::URA3 reporter, 5-FOA growth OD615, 2 d; analog-sensitive cbk1-as2 kinase mutant strain. inhibition, % at 50 µM. 190,000 tested, 1.8% active. AID 868, 2007;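 active = inhibition above a set limit, 3 SD over mean compound inhibition, cut at about 8.4% in these data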;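 note: 0% = DMSO-only wells with no growth and 100% = 10 µM 1-NA-PP1 full growth; inhibition rescues growth on 5-FOA so higher OD means more RAM inhibition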
Yeast growth inh – growth inhibitors of yeast BB579 in restrictive medium, primary screen, yeast lifespan-shortening project, S. cerevisiae. OD615, 48 h. inhibition, % at 10 µM. 140,000 tested, 0.51% active;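 active = inhibition above a set limit, 3 SD over the mean compound inhibition, cut at about 44% in these data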
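System: Saccharomyces cerevisiae DeaD strain BB579, replicative lifespan model yeast | Buffer or medium: Restrictive glucose-based CSMM-D medium | Times: 4 h preincubation and 48 h exposure at 30 °C | Detection: OD615 turbidity measurement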
KCC2 mod – KCC2 cotransporter modulators, thallium flux, primary screen, cell-based, HEK293 KCC2, FluoZin-2 fluorescence, MLSMR. KCC2 cells, thallium flux FluoZin-2 fluorescence. B-score of Tl+ flux slope (higher = more flux/activation; lower = inhibition) at 10 µM. 190,000 tested, 2.2% active. AID 1456, 2008;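 active = thallium flux slope and its plate-corrected score both differing from the plate sample mean at a set confidence after two filtering rounds, in either direction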;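 note: slope of fluorescence scaled to starting intensity during 10 to 20 s after thallium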
WT yeast gro inh – growth inhibition of WT strain, primary screen, mitochondrial fusion inhibitor project, WT and mutant strains, chemical genetic | AID 1362, 2008 | inhibition, % at 10 µM | 190,000 tested, 2.1% active | mitochondrial fusion phenotypic screen; in the data active = inhibition above about 58%; tested in S. cerevisiae
Numbers without * were called inactive; i = inactive; x = not tested or not shown. An excerpt weighted towards active compounds, which were near 5.5% of everything screened.

SMILES	Yeast life ext	RAM network inh	Yeast growth inh	KCC2 mod	WT yeast gro inh
Cc1cc2nc(C)c(Cc3ccccc3)c(=O)n2[nH]1	-6	0	-32	x	-16
CCN(CC)CCCNC(=O)c1ccc2c(Cl)c3c(nc2c1)CCCC3	x	1	x	0.78	-15
Cc1cc(Nc2ccccc2)nn1C(=O)c1ccc(Cl)cc1	-13	0	-39	0.23	80*
Cc1c(N(C(=O)c2ccccn2)C2(C(=O)NC3CCCC3)CCCCC2)c(=O)n(-c2ccccc2)n1C	x	1	x	-0.69	2
CCCn1nnc(NC(=O)c2ccc3ccccc3c2)n1	x	1	x	-0.019	5
Cc1nc2sc3c(c2c(=O)o1)CC(C)(C)OC3	32*	1	-16	0.26	9
O=[N+]([O-])c1ccc(Oc2cccc3cccnc23)c([N+](=O)[O-])c1	1	0	-53	-0.29	63*
CC/C(O)=C1\C(=O)CC(c2ccccc2)CC1=NC(C)C (configuration not stated)	9	-1	-18	-0.07	-10
Oc1c(C=Nc2ccccc2Cl)[nH]c2ccccc12	x	x	x	i	x
CCOC(=O)c1cc2sc(C)cc2n1CCCN1C(=O)c2ccccc2C1=O	-16	11*	-35	0.095	9
CCn1cnc2cc([N+](=O)[O-])ccc21	x	2	x	-0.31	4
CCc1cccc(NC(=O)c2cc(S(=O)(=O)N(C)C)ccc2N2CCCC2)c1	x	11*	x	-0.17	-19
CCCCOc1ccc(-c2nc(/C=N/c3nccs3)c(O)o2)cc1	5	4	-34	2.2	-1
COc1ccc(-c2cc3ncc(C(C)=O)c(C)n3n2)cc1	x	3	x	-0.14	2
O=C(COC(=O)c1ccncc1)c1ccc(Cl)c(Cl)c1	x	2	x	-0.43	-10
O=C(O)c1ccccc1C(=O)NNc1ccc(Cl)cc1	-24	0	93*	x	72*
CNC(=S)Nc1sc2c(c1C(=O)OC)CCC2	x	3	x	52*	12
Cc1nc(SCC(=O)NC(=O)NC(C)(C)C)nc(C)c1C	x	x	x	0.1	x
O=C(/C=C/c1ccco1)NC(=S)Nc1ccccc1N1CCOCC1	-4	1	-41	-0.75	5
Cc1cc(C(F)(F)F)c2c(=O)[nH]c(=O)n(Cc3ccccc3)c2n1	-8	2	-14	-4.3*	2
COc1cc2c(cc1OC)C(C)N(C(=O)c1sc(-c3cnccn3)nc1C)CC2 (configuration not stated)	x	x	x	0.45	x
Cc1ccc(-c2c(C)sc(NC(=O)C3C4CCC(O4)C3C(=O)O)c2C(=O)OC(C)C)cc1 (configuration not stated)	-25	2	-36	-1.5	8
O=C(Oc1ccc2cc(Br)ccc2c1)N1CCCCCC1	-1	1	-47	-0.83	68*
CSc1nc(C)cc(Oc2ccccc2)n1	x	1	x	-1.1	-1
CC(=O)Oc1ccc2ccccc2c1C(NC(=O)Cc1ccccc1)c1ccccc1 (configuration not stated)	4	9.6*	-78	x	-12
SMILES	Yeast life ext	RAM network inh	Yeast growth inh	KCC2 mod	WT yeast gro inh
CCOC(=O)N1CCC(NC(=O)C2=CCN(S(=O)(=O)c3ccc(OC)cc3)CC2)CC1	x	x	x	0.16	x
O=Nc1ccc(NOC(=O)c2ccccc2Br)cc1	-2	3	-32	-1.4	59*
O=C(NC(=S)NCc1ccc(-c2nc3ccccc3s2)cc1)c1ccco1	0	4	-18	6.4*	-49
CCOC(=O)C1=NN(c2ccccc2)C2=NC(C)=C(C(=O)OC)C(c3ccc(C)cc3)N12 (configuration not stated)	10	4	-28	-0.18	70*
O=C(CN1CCN(c2ccccc2Cl)CC1)NC1CCCc2ccccc21 (configuration not stated)	5	3	-34	-0.99	33
O=C1C=C(NC(=O)Nc2ccc(Cl)c(Cl)c2)CCC1	x	3	x	x	80*
[2H]c1c([2H])c([2H])c(C(=O)c2sc(N3CCCCCC3)nc2-c2ccccc2)c([2H])c1[2H]	4	8.8*	-12	0.34	-3

Assay outcomes: PubChem BioAssay, several laboratories
